According to article PMC4415995 (Advances in Therapy, 2015):
Read-outs that look alike come from different tables or passages of the source.

Columns and labels:
[1] = test system: Japanese patients with T2DM; assay: Clinical laboratory tests and vital signs, 7-day once-daily dosing; format: in vivo, human
How it was run: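 Randomized, single-blind, placebo-controlled, parallel-group study in Japanese T2DM outpatients (HbA1c 6.9–10.5%, FPG ≥126 mg/dL, stable diet 4 weeks, age 20–74 y). Test compound 0.5, 1, 2.5 or 5 mg or placebo was given orally once daily for 7 days before breakfast. Safety set was all dosed patients. AEs were coded in MedDRA 12.1 and graded mild/moderate/severe, with drug relation judged by the investigator. Labs, vital signs, body weight and ECG were also recorded.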

[2] = test system: Japanese patients with T2DM; conditions: cited from earlier work
SGLT1 = conditions: SGLT2 vs SGLT1; cited from earlier work

CCOc1ccc(Cc2cc([C@@H]3S[C@H](CO)[C@@H](O)[C@H](O)[C@H]3O)c(OC)cc2C)cc1 [Luseogliflozin, (1S)-1,5-anhydro-1-[5-(4-ethoxybenzyl)-2-methoxy-4-methylphenyl]-1-thio-D-glucitol]
Cystatin C, change from baseline ([1]; 0.5 mg OD, Day 1): -0.040 ± 0.018 mg/L
DBP, change from baseline ([1]; 0.5 mg OD, Day 1): 3.0 ± 5.2 mmHg
Hematocrit, change from baseline ([1]; 0.5 mg OD, Day 1): −1.14 ± 0.73%
SBP, change from baseline ([1]; 0.5 mg OD, Day 1): −1.7 ± 6.0 mmHg
Serum calcium, change from baseline ([1]; 0.5 mg OD, Day 1): -0.19 ± 0.12 mg/dL
Serum phosphorus, change from baseline ([1]; 0.5 mg OD, Day 1): 0.30 ± 0.40 mg/dL
Urinary NAG, change from baseline ([1]; 0.5 mg OD, Day 1): −0.31 ± 0.67 U/L
Urinary calcium, change from baseline ([1]; 0.5 mg OD, Day 1): 0.01 ± 0.04 g/day
Urinary phosphorus, change from baseline ([1]; 0.5 mg OD, Day 1): -0.13 ± 0.10 g/day
Urinary type IV collagen, change from baseline ([1]; 0.5 mg OD, Day 1): −0.40 ± 1.08 μg/g creatinine
Urinary uric acid, change from baseline ([1]; 0.5 mg OD, Day 1): 0.04 ± 0.05 g/day
Urinary β2-microglobulin, change from baseline ([1]; 0.5 mg OD, Day 1): -12.4 ± 25.2 µg/L
Cystatin C, change from baseline ([1]; 0.5 mg OD, Day 7): -0.067 ± 0.029 mg/L
DBP, change from baseline ([1]; 0.5 mg OD, Day 7): 3.1 ± 3.8 mmHg
Hematocrit, change from baseline ([1]; 0.5 mg OD, Day 7): −2.20 ± 0.95%
SBP, change from baseline ([1]; 0.5 mg OD, Day 7): −5.9 ± 3.8 mmHg
Serum calcium, change from baseline ([1]; 0.5 mg OD, Day 7): -0.24 ± 0.05 mg/dL
Serum phosphorus, change from baseline ([1]; 0.5 mg OD, Day 7): 0.16 ± 0.40 mg/dL
Urinary NAG, change from baseline ([1]; 0.5 mg OD, Day 7): −0.06 ± 0.80 U/L
Urinary calcium, change from baseline ([1]; 0.5 mg OD, Day 7): 0.01 ± 0.04 g/day
Urinary phosphorus, change from baseline ([1]; 0.5 mg OD, Day 7): -0.04 ± 0.13 g/day
Urinary type IV collagen, change from baseline ([1]; 0.5 mg OD, Day 7): −0.21 ± 1.25 μg/g creatinine
Urinary uric acid, change from baseline ([1]; 0.5 mg OD, Day 7): -0.01 ± 0.07 g/day
Urinary β2-microglobulin, change from baseline ([1]; 0.5 mg OD, Day 7): -7.4 ± 27.1 µg/L
Cystatin C, change from baseline ([1]; 1 mg OD, Day 1): 0.005 ± 0.077 mg/L
DBP, change from baseline ([1]; 1 mg OD, Day 1): 0.4 ± 4.9 mmHg
Hematocrit, change from baseline ([1]; 1 mg OD, Day 1): −1.26 ± 0.86%
SBP, change from baseline ([1]; 1 mg OD, Day 1): 3.5 ± 9.6 mmHg
Serum calcium, change from baseline ([1]; 1 mg OD, Day 1): -0.19 ± 0.16 mg/dL
Serum phosphorus, change from baseline ([1]; 1 mg OD, Day 1): 0.57 ± 0.32 mg/dL
Urinary NAG, change from baseline ([1]; 1 mg OD, Day 1): −0.33 ± 0.99 U/L
Urinary calcium, change from baseline ([1]; 1 mg OD, Day 1): 0.00 ± 0.00 g/day
Urinary phosphorus, change from baseline ([1]; 1 mg OD, Day 1): -0.13 ± 0.10 g/day
Urinary type IV collagen, change from baseline ([1]; 1 mg OD, Day 1): −0.44 ± 0.61 μg/g creatinine
Urinary uric acid, change from baseline ([1]; 1 mg OD, Day 1): 0.08 ± 0.07 g/day
Urinary β2-microglobulin, change from baseline ([1]; 1 mg OD, Day 1): -8.5 ± 31.3 µg/L
Cystatin C, change from baseline ([1]; 1 mg OD, Day 7): -0.061 ± 0.043 mg/L
DBP, change from baseline ([1]; 1 mg OD, Day 7): −0.8 ± 6.6 mmHg
Hematocrit, change from baseline ([1]; 1 mg OD, Day 7): −2.68 ± 0.89%
SBP, change from baseline ([1]; 1 mg OD, Day 7): −2.4 ± 12.8 mmHg
Serum calcium, change from baseline ([1]; 1 mg OD, Day 7): -0.41 ± 0.14 mg/dL
Serum phosphorus, change from baseline ([1]; 1 mg OD, Day 7): 0.20 ± 0.21 mg/dL
Urinary NAG, change from baseline ([1]; 1 mg OD, Day 7): 0.73 ± 0.80 U/L
Urinary calcium, change from baseline ([1]; 1 mg OD, Day 7): 0.00 ± 0.00 g/day
Urinary phosphorus, change from baseline ([1]; 1 mg OD, Day 7): 0.00 ± 0.13 g/day
Urinary type IV collagen, change from baseline ([1]; 1 mg OD, Day 7): 0.66 ± 1.22 μg/g creatinine
Urinary uric acid, change from baseline ([1]; 1 mg OD, Day 7): -0.03 ± 0.20 g/day
Urinary β2-microglobulin, change from baseline ([1]; 1 mg OD, Day 7): 17.3 ± 54.9 µg/L
Cystatin C, change from baseline ([1]; 2.5 mg OD, Day 1): 0.016 ± 0.060 mg/L
DBP, change from baseline ([1]; 2.5 mg OD, Day 1): −4.3 ± 5.6 mmHg
Hematocrit, change from baseline ([1]; 2.5 mg OD, Day 1): −0.58 ± 1.48%
SBP, change from baseline ([1]; 2.5 mg OD, Day 1): −5.6 ± 9.5 mmHg
Serum calcium, change from baseline ([1]; 2.5 mg OD, Day 1): -0.15 ± 0.23 mg/dL
Serum phosphorus, change from baseline ([1]; 2.5 mg OD, Day 1): 0.68 ± 0.23 mg/dL
Urinary NAG, change from baseline ([1]; 2.5 mg OD, Day 1): −0.68 ± 1.33 U/L
Urinary calcium, change from baseline ([1]; 2.5 mg OD, Day 1): -0.01 ± 0.04 g/day
Urinary phosphorus, change from baseline ([1]; 2.5 mg OD, Day 1): -0.24 ± 0.07 g/day
Urinary type IV collagen, change from baseline ([1]; 2.5 mg OD, Day 1): −0.05 ± 1.13 μg/g creatinine
Urinary uric acid, change from baseline ([1]; 2.5 mg OD, Day 1): -0.01 ± 0.04 g/day
Urinary β2-microglobulin, change from baseline ([1]; 2.5 mg OD, Day 1): -11.0 ± 44.9 µg/L
Cystatin C, change from baseline ([1]; 2.5 mg OD, Day 7): -0.064 ± 0.054 mg/L
DBP, change from baseline ([1]; 2.5 mg OD, Day 7): −6.1 ± 5.6 mmHg
Hematocrit, change from baseline ([1]; 2.5 mg OD, Day 7): −2.89 ± 1.81%
SBP, change from baseline ([1]; 2.5 mg OD, Day 7): −8.8 ± 10.9 mmHg
Serum calcium, change from baseline ([1]; 2.5 mg OD, Day 7): -0.40 ± 0.27 mg/dL
Serum phosphorus, change from baseline ([1]; 2.5 mg OD, Day 7): 0.38 ± 0.29 mg/dL
Urinary NAG, change from baseline ([1]; 2.5 mg OD, Day 7): −0.08 ± 1.26 U/L
Urinary calcium, change from baseline ([1]; 2.5 mg OD, Day 7): 0.00 ± 0.05 g/day
Urinary phosphorus, change from baseline ([1]; 2.5 mg OD, Day 7): -0.03 ± 0.17 g/day
Urinary type IV collagen, change from baseline ([1]; 2.5 mg OD, Day 7): 0.21 ± 1.85 μg/g creatinine
Urinary uric acid, change from baseline ([1]; 2.5 mg OD, Day 7): -0.06 ± 0.07 g/day
Urinary β2-microglobulin, change from baseline ([1]; 2.5 mg OD, Day 7): 5.5 ± 44.0 µg/L
Cystatin C, change from baseline ([1]; 5 mg OD, Day 1): 0.028 ± 0.042 mg/L
DBP, change from baseline ([1]; 5 mg OD, Day 1): 0.6 ± 6.0 mmHg
Hematocrit, change from baseline ([1]; 5 mg OD, Day 1): −0.54 ± 0.85%
SBP, change from baseline ([1]; 5 mg OD, Day 1): −1.3 ± 12.5 mmHg
Serum calcium, change from baseline ([1]; 5 mg OD, Day 1): -0.10 ± 0.20 mg/dL
Serum phosphorus, change from baseline ([1]; 5 mg OD, Day 1): 1.08 ± 0.37 mg/dL
Urinary NAG, change from baseline ([1]; 5 mg OD, Day 1): −0.81 ± 1.01 U/L
Urinary calcium, change from baseline ([1]; 5 mg OD, Day 1): -0.01 ± 0.04 g/day
Urinary phosphorus, change from baseline ([1]; 5 mg OD, Day 1): -0.24 ± 0.11 g/day
Urinary type IV collagen, change from baseline ([1]; 5 mg OD, Day 1): 0.11 ± 0.97 μg/g creatinine
Urinary uric acid, change from baseline ([1]; 5 mg OD, Day 1): 0.08 ± 0.12 g/day
Urinary β2-microglobulin, change from baseline ([1]; 5 mg OD, Day 1): -1.3 ± 13.5 µg/L
Cystatin C, change from baseline ([1]; 5 mg OD, Day 7): -0.027 ± 0.065 mg/L
DBP, change from baseline ([1]; 5 mg OD, Day 7): −3.1 ± 6.0 mmHg
Hematocrit, change from baseline ([1]; 5 mg OD, Day 7): −1.66 ± 1.99%
SBP, change from baseline ([1]; 5 mg OD, Day 7): −11.3 ± 11.8 mmHg
Serum calcium, change from baseline ([1]; 5 mg OD, Day 7): -0.16 ± 0.45 mg/dL
Serum phosphorus, change from baseline ([1]; 5 mg OD, Day 7): 0.42 ± 0.39 mg/dL
Urinary NAG, change from baseline ([1]; 5 mg OD, Day 7): −0.11 ± 1.18 U/L
Urinary calcium, change from baseline ([1]; 5 mg OD, Day 7): -0.03 ± 0.05 g/day
Urinary phosphorus, change from baseline ([1]; 5 mg OD, Day 7): -0.01 ± 0.14 g/day
Urinary type IV collagen, change from baseline ([1]; 5 mg OD, Day 7): 0.31 ± 1.26 μg/g creatinine
Urinary uric acid, change from baseline ([1]; 5 mg OD, Day 7): 0.01 ± 0.10 g/day
Urinary β2-microglobulin, change from baseline ([1]; 5 mg OD, Day 7): 1.4 ± 20.3 µg/L
incidence of hypoglycemia ([2]; 0.5 mg, Phase II, 1/60): 1.7%
incidence of AEs related to genital infection ([2]; 2.5 mg, Phase III, 1/79): 1.3%
incidence of hypoglycemia ([2]; 2.5 mg, Phase III, 1/79): 1.3%
incidence of pollakiuria ([2]; 2.5 mg, Phase III, 2/79): 2.5%
incidence of AEs related to renal function ([2]; 2.5 mg, Phase III, 6/79): 7.6%
body weight change ([2]; 2.5 mg, over 24 weeks of treatment): -2.70 kg
incidence of hypoglycemia ([2]; 5 mg, Phase II, 1/54): 1.9%
episodes of volume depletion ([2]; Phase III study): no episodes
IC50 for SGLT2 lower than IC50 for SGLT1 (selectivity) (SGLT1): 1765 fold
